According to the RNAGym collection of RNA variant scans (doi:10.1101/gad.245936.114):
Variants at the floor of the assay were thinned out.

B1: tRNA (parent)
chain: CUCUCGGUAGCCAAGUUGGUUUAAGGCGCAAGACUUUAAUUUAUCACUACGAAAUCUUGAGAUCGGGCGUUCGACUCGCCCCCGGGAGAUUUUUUCCUCGAGCAA

Variants of: B1
Assay: nonsense suppression (GFP-seq) (ratio to wild type); higher = more function; SUP4oc tRNA, yeast GFP reporter sort-seq
How it was run: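 Yeast were grown in raffinose/galactose medium with 80 mg/L adenine, each strain bearing a genome-integrated ochre-suppressor tRNA variant from a ~3% random-mutation library, a galactose-driven GFP ochre reporter, and RFP. After sorting into GFP/RFP bins, every bin was sequenced on an Illumina platform at phred ≥30. The GFPSEQ value, a measure of nonsense suppression, is the weighted bin median GFP/RFP relative to the unmutated parent tRNA, using each variant's estimated cell share per bin as the weight. Only variants with ≥100 reads and ≥30 cells were included.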

| Variant | nonsense suppression |
| --- | --- |
| CUCUCGGUAGCCAAGUUGGUUUUAGGCGCAAGACUUUAAUUUAUCACUACGAAAUCUUGAGAUCAGGCGUUCGACUCGCCCCCGGGAGAUUUUUUCCUCGAGCAA [A23U G65A] | ≤ 0.026 |
| CUCUCGGUAGCCAAGUUGGUUUGAGGCGCAAGACUUUAAUUUAUCACUACGAAAUAUUGAGAGCGGGCGUUCGACUCGCCCCCGGGAGAUUUUUUCCUCGAGCAA [A23G C56A U63G] | ≤ 0.026 |
| CUCUCGGUAGCCAAGUUGGUUUUAGGCGCAACACUUUAAUUUAUCACUACGAAAUCCUGAGAUCGGGCGUUCGACUCGCCACCGGGAGAUUUUUUCCUCGAGCAA [A23U G32C U57C C81A] | ≤ 0.026 |
| CUCUCGGUAGCCAAGUUGGUUUGAGGCGCAAGACUUUAAUUUAUCACUACGAAAUCUUGAGAUCGGGCGUUCGACUCGCCCCCUGUAGAUUUUUUCCUCGAGCAA [A23G G84U G86U] | ≤ 0.026 |
| CUCUCGGUAGCCAAGUUGGUUUGAGGCGCAAGACUUUAAUUUAUCACUACGAAAUCUUGAGAUCGGGCGUUCGACUCUCCCCCGGGAGAUUUUUUCCUCGAGCAA [A23G G78U] | 0.0956 |
| CUCUCGGUAGCCAAGUUGGUUUGAGGCGCAAGACUUUAAUUUAUCACUACGAAAUCUUGAGAUCGGGCGUUCGACUCACCCCCGGGAGAUUUUUUCCUCGAGCAA [A23G G78A] | 0.0355 |
| CUCUCGGUAGCCAAGUUGGUUUGAGGCGCAAGACUUUAAUUUAUCACUACGAAAUCUUGAGAUCGGGCGCUCGACUCGCCCCCGGGAGAUUUUUUCCUCGAGCAA [A23G U70C] | ≤ 0.026 |
| CUCUCGGUAGCCAAGUUGGUUUGAGGCGCAAGACUUUAAUUUAUCACUACGAAAUAUUGAGAUGGGGCGUUCGCCUCGCCCCCGGGAGAUUUUUUCCUCGAGCAA [A23G C56A C64G A74C] | ≤ 0.026 |
| CUCUCGGUAGCCAAGUUGGUUUUAGGCGCAAGACUUUAAUUUAUCACUACGAAAUCUUGAGAUCGGGCGUUCGACUCUCCCCCGGGAGAUUUUUUCCUCGAGCAA [A23U G78U] | 0.0382 |
| CUCUCGGUAGCCAAGUUGGUUUGAGGCGCAAGACUUUAAUUUAUCACUACGAAAUGUUGAGAUCAGGCGUGCGACUCGCCCCCGGGAGAUUUUUUCCUCGAGCAA [A23G C56G G65A U71G] | ≤ 0.026 |
| CUCUCGGUAGCCAAGUUGGUUUGCGGCGCAAGAUUUUAAUUUAUCACUACGAAAUCUUGAGAUCGGGCGUUAGACUCGCCCCCGGGAGUUUUUUUCCUCGAGCAA [A23G A24C C34U C72A A89U] | ≤ 0.026 |
| CUCUCGGUAGCCAAGUUGGUUUGAGGCGCAAGACUUUAAUUUAUCACUACGAAAUCUUGAGAUCGGGCGUUCCACUCGCCCCCGGGAGAUUUUUUCCUCGAGCAA [A23G G73C] | ≤ 0.026 |
| CUCUCGGUAGCCAAGUUGGUUUGAGGCGCAAGACUUUAAUUUAUCACUACGAAAUCUUGAGAUCGGGCGUUCAACUCGCCCCCGGGAGAUUUUUUCCUCGAGCAA [A23G G73A] | 0.0291 |
| CUCUCGGUAGCCAAGUUGGUUUGAGGCGCAGGACUUUAAUUUAUCACUACGAAAUCUUGAGAUCGGGCGUUCGACUCGCCCCCGGGAGAUUUUUUCCUCGAGCAA [A23G A31G] | 0.0446 |
| CUCUCGGUAGCCAAGUUGGUUUGAGGCGCAAGACUUUAAUUUAUCACUACGAAAUCUUCAGAUGGGGCGUUCGACUUACCCCCGGGAGAUUUUUUCCUCGAGCAA [A23G G59C C64G C77U G78A] | ≤ 0.026 |
| CUCUCGGUAGCCAAGUUGGUUUUAGGCGCAAGAUGUUAAUUUAUCACUACGAAAUCUUGAGAUCGGGCGUUCGACUCGCCCCCGGGAGAUUUUUUCCUCGAGCAA [A23U C34U U35G] | ≤ 0.026 |
| CUCUCGGUAGCCAAGUUGGUUUUAGGCGCAGGGCUUUAAUUUAUCACUACGAAAUCUUGAGAUCGGCCGUUCGACUCGCCCCCGGGAGAUUUUUUCCUCGAGCAA [A23U A31G A33G G67C] | ≤ 0.026 |
| CUCUCGGUAGCCAAGUUGGUUUUAUGCGCAAGACUUUAAUUUAUCACUACGAAAUCUUGAGAUCGGGCCUUCGACUCGCCCCCGGGAGAUUUUUUCCUCGAGCAA [A23U G25U G69C] | ≤ 0.026 |
| CUCUCGGUAGCCAAGUUGGUUUGAGGCGCAAGACUUUAAUUUAUCACUACGAAAUCUUGAGAUCGGGCGUUCGACUCGCCCCCGUGAGAUUUUUUCCUCGAGCAA [A23G G85U] | 0.0779 |
| CUCUCGGUAGCCAAGUUGGUUUGAGGCGCAAGACUUUAAUUUAUCACUACGAAUUCUUGAGAUCGGGCGUUCGACUCGCCCCCGGGAGAUUUUUUCCUCGAGCAA [A23G A54U] | 0.0263 |
| CUCUCGGUAGCCAAGUUGGUUUGCGGCGCAAGACUUUAAUUUAUCACUACGAAAUCUUGAGAUCGGGCGUUCGACUCGCCCCCGGGAGAUUUUUUCCUCGAGCAA [A23G A24C] | 0.156 |
| CUCUCGGUAGCCAAGUUGGUUUUAGGCGCAAGACUUUAAUUUAUCACUACGAAAUCUUGAGCUCGGGCGUUCGACUCGCCCCCGGGAGAUUUUUUCCUCGAGCAA [A23U A62C] | ≤ 0.026 |
| CUCUCGGUAGCCAAGUUGGUUUUAGGCGCAAGACUUUAAUUUAUCACUACGAAAUCUUGAGAUCGGGCGUUCGAAUCGCCCCCGGGAGAUUUUUUCCUCGAGCAA [A23U C75A] | ≤ 0.026 |
| CUCUCGGUAGCCAAGUUGGUUUUAGGCGCAGGACUUUAAUUUAUCACUACGAAAUCUUGAGAUCGGGCGUUCGACUCGCCCCCGGGAGAUUUUUUCCUCGAGCAA [A23U A31G] | ≤ 0.026 |
| CUCUCGGUAGCCAAGUUGGUUUGAGGCGCAAGACUUUAAUUUAUCACUACGAAAUCUUGAGAUCGGACGUUCGACUCGCACCCGGGAGAUUUUUUCCUCGAGCAA [A23G G67A C80A] | ≤ 0.026 |
| CUCUCGGUAGCCAAGUUGGUUUGAGGCGCAAGACUUUAAUUUAUCACUACGAAAUCUUGAGAGCGGGCGUUCGACUCGCCCCCGGGAGAUUUUUUCCUCGAGCAA [A23G U63G] | ≤ 0.026 |
| CUCUCGGUAGCCAAGUUGGUUUGAGGCGCAAGACUUUAAUUUAUCACUACGAAAUCUUGAGAACGGGCGUUCGACUCGCCCCCGGGAGAUUUUUUCCUCGAGCAA [A23G U63A] | 0.0418 |
